Laboratory results from ChEMBL document CHEMBL4014298, “Discovery of a series of 8-(1-phenylpyrrolidin-2-yl)-6-carboxamide-2-morpholino-4H-chromen-4-one as PI3Kβ/δ inhibitors for the treatment of PTEN-deficient tumours” (Bioorg Med Chem Lett, 2017).
Converted amounts (≈) assume the structure as drawn. The source made the active and inactive calls. The calls are words filed in the database; no cut-off is given here.

How the values were obtained:
[1] = biological target: Phosphatidylinositol 4-kinase beta (Homo sapiens, UniProt Q9UBF8); assay: Inhibition of human PIK4Cbeta (1 to 801 residues) by ADP Glo HTS assay
Summary of the method: (§1)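 Lipid kinase selectivity assessed in a 15-kinase panel (Dundee University lipid kinase panel), IC50 determined.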

[2] = Fraction unbound in human plasma; format: ADME, cell-free
Summary of the method: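 Plasma protein binding in mouse, dog or human plasma, reported as fraction unbound (%).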

[3] = biological target: Phosphatidylinositol 4,5-bisphosphate 3-kinase catalytic subunit alpha isoform (Homo sapiens, UniProt P42336); assay: Inhibition of recombinant human PI3Kalpha using PIP2 as substrate preincubated for 20 mins followed by substrate addition measured after 80 mins in presence of ATP by Kinase Glo luminescence assay
[4] = biological target: Voltage-gated inwardly rectifying potassium channel KCNH2 (Homo sapiens, UniProt Q12809); assay: Inhibition of human ERG
[5] = Solubility of the compound in aqueous buffer at pH 6.5; format: physicochemical
Summary of the method: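 Solubility from crystalline solid in aqueous buffer, pH 6.5, µg/mL.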

[6] = biological target: Diacylglycerol kinase zeta (Homo sapiens, UniProt Q13574); assay: Inhibition of human DGKzeta (1 to 929 residues) by ADP Glo HTS assay; summary of the method: as §1
[7] = biological target: Phosphatidylinositol 3-kinase regulatory subunit beta (Homo sapiens, UniProt O00459); assay: Inhibition of human PI3K p85beta (1 to 724 residues) by ADP Glo HTS assay; summary of the method: as §1
[8] = biological target: T1, Phosphatidylinositol 4,5-bisphosphate 3-kinase catalytic subunit delta isoform (Homo sapiens, UniProt O00329); assay: Inhibition of PI3Kdelta in human JeKo1 B cells assessed as decrease in AKT phosphorylation at Ser473 measured after 1 hr; format: cell-based
T1 sequence (O00329 whole entry): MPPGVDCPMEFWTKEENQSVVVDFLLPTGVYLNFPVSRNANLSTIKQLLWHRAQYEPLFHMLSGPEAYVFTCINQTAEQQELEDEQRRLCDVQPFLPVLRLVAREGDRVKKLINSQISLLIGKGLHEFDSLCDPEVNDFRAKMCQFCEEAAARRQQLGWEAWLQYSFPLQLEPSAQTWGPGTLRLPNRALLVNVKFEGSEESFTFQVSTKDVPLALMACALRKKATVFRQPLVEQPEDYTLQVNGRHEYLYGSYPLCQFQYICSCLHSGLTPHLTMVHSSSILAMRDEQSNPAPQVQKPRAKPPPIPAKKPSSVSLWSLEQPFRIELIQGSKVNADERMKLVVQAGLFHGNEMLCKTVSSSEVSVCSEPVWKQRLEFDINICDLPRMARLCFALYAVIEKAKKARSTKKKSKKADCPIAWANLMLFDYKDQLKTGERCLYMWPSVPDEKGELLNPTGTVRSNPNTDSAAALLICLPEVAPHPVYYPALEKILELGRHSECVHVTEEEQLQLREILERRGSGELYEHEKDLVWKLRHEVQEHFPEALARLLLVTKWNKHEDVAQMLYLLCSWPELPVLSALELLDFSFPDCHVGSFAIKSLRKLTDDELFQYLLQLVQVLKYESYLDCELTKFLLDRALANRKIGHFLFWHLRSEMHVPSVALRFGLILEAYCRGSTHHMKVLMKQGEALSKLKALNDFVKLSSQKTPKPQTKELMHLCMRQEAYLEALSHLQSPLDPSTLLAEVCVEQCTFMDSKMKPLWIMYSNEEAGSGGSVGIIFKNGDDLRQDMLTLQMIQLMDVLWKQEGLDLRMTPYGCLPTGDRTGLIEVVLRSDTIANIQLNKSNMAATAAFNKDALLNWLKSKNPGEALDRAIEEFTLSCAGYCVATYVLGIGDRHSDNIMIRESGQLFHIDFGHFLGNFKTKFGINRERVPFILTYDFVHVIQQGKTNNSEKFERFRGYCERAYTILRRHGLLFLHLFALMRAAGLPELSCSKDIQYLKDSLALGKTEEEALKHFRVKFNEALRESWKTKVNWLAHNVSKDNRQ

Cytochrome P450 2C9 = Cytochrome P450 2C9 (Homo sapiens, UniProt P11712); assay: Inhibition of CYP2C9 (unknown origin); format: ADME
[9] = Clearance in dog blood at 4 umol/kg, iv or 10 umol/kg, po; format: ADME, organism-based, Canis lupus familiaris
Mus musculus = assay: In vivo inhibition of AKT phosphorylation at Ser473 in nude mouse xenografted with PTEN-deficient human PC3 cells at 30 mg/kg, po administered as single dose measured after 30 mins to 8 hrs; format: functional, organism-based
Summary of the method: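 Single oral dose (100 or 30 mg/kg) to nude mice carrying PTEN-deficient PC3 prostate xenografts; tumour AKT Ser473 phosphorylation measured at 30 min, 2 h and 8 h, with free plasma concentration determined at same time points.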

[10] = Clearance in mouse blood at 5 umol/kg, iv or 30 umol/kg, po; format: ADME, organism-based
[11] = biological target: Choline/ethanolamine kinase (Homo sapiens, UniProt Q9Y259); assay: Inhibition of human CHKbeta (1 to 395 residues) by ADP Glo HTS assay; summary of the method: as §1
[12] = biological target: Phosphatidylinositol 4,5-bisphosphate 3-kinase catalytic subunit gamma isoform (Mus musculus, UniProt Q9JHG7); assay: Inhibition of PI3Kgamma in mouse RAW264 cells assessed as decrease in AKT phosphorylation at Ser473; format: cell-based
Summary of the method: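 Mouse monocytic RAW264 cells; inhibition of AKT Ser473 phosphorylation measured; single determination (n=1).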

[13] = biological target: Phosphatidylinositol 4,5-bisphosphate 3-kinase catalytic subunit beta isoform (Homo sapiens, UniProt P42338); assay: Inhibition of recombinant human PI3Kbeta using PIP2 as substrate preincubated for 20 mins followed by substrate addition measured after 80 mins in presence of ATP by Kinase Glo luminescence assay
[14] = biological target: Phosphatidylinositol 4,5-bisphosphate 3-kinase catalytic subunit alpha isoform (Homo sapiens, UniProt P42336, E545K); assay: Inhibition of human PI3Kalpha (2 to 1068 residues)/p85 (1 to 724 residues) E545K mutant by ADP Glo HTS assay; summary of the method: as §1
Cytochrome P450 1A2 = Cytochrome P450 1A2 (Homo sapiens, UniProt P05177); assay: Inhibition of CYP1A2 (unknown origin); format: ADME
[15] = Oral bioavailability in dog blood at 10 umol/kg; format: ADME, organism-based, Canis lupus familiaris
Cytochrome P450 2C19 = Cytochrome P450 2C19 (Homo sapiens, UniProt P33261); assay: Inhibition of CYP2C19 (unknown origin); format: ADME
[16] = Aqueous solubility of the compound in FASSIF; format: physicochemical
Summary of the method: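 Solubility from crystalline solid in Fasted Simulated Intestinal Fluid (FASSIF), µg/mL.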

[17] = biological target: Phosphatidylinositol 5-phosphate 4-kinase type-2 alpha (Homo sapiens, UniProt P48426); assay: Inhibition of human PIP5K2alpha (1 to 406 residues) by ADP Glo HTS assay; summary of the method: as §1
[18] = biological target: Diacylglycerol kinase beta (Homo sapiens, UniProt Q9Y6T7); assay: Inhibition of human DGKbeta (1 to 804 residues) by ADP Glo HTS assay; summary of the method: as §1
[19] = biological target: Serine/threonine-protein kinase mTOR (Homo sapiens, UniProt P42345); assay: Inhibition of mTOR (unknown origin)
[20] = biological target: T1, Phosphatidylinositol 4,5-bisphosphate 3-kinase catalytic subunit delta isoform; assay: Inhibition of recombinant human PI3Kdelta using PIP2 as substrate preincubated for 20 mins followed by substrate addition measured after 80 mins in presence of ATP by Kinase Glo luminescence assay

Sequence of Voltage-gated inwardly rectifying potassium channel KCNH2 (Q12809 whole entry): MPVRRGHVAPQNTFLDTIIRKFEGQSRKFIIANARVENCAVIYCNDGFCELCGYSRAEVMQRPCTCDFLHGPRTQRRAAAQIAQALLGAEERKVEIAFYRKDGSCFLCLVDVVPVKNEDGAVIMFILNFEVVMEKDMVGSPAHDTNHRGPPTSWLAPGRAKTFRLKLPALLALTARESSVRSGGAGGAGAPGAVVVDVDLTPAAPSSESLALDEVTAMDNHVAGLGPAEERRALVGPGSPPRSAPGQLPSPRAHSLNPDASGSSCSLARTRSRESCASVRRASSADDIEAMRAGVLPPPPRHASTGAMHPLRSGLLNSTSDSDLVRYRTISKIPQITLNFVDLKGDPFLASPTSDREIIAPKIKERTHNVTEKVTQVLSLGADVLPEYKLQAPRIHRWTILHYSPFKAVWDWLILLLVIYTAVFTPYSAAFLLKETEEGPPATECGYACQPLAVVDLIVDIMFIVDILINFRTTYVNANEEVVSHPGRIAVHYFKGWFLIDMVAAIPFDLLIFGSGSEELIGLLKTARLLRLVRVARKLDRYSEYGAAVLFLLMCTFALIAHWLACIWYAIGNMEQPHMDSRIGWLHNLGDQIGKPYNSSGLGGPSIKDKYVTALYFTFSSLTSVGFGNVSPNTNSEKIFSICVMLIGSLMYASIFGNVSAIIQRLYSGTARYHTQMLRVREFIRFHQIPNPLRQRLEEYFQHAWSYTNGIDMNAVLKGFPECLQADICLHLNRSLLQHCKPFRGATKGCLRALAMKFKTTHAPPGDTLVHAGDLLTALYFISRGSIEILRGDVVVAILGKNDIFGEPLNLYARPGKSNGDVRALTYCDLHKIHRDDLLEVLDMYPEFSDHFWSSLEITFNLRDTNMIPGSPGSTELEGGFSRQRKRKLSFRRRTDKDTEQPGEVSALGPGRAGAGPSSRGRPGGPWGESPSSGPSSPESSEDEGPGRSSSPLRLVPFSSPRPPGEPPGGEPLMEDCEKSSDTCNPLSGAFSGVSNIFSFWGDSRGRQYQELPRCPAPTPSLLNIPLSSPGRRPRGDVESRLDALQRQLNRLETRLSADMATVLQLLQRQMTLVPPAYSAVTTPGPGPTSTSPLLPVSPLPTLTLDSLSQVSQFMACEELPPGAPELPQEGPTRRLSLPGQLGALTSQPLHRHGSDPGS
Sequence of Cytochrome P450 2C9 (P11712 whole entry): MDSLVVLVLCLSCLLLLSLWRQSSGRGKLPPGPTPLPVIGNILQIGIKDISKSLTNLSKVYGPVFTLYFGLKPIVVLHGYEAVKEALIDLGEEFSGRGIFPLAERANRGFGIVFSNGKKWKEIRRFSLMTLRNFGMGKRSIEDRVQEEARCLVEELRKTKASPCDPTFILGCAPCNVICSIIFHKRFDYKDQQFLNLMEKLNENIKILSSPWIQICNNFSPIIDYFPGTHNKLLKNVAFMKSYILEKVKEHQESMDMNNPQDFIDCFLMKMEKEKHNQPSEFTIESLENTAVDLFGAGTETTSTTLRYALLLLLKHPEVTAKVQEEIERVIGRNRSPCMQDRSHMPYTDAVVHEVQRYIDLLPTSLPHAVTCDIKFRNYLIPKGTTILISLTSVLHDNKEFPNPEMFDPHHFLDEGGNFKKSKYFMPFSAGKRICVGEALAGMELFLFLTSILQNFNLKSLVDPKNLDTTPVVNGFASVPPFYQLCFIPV
Sequence of Phosphatidylinositol 3-kinase regulatory subunit beta (O00459 whole entry, the tested form may be a part, canonical isoform): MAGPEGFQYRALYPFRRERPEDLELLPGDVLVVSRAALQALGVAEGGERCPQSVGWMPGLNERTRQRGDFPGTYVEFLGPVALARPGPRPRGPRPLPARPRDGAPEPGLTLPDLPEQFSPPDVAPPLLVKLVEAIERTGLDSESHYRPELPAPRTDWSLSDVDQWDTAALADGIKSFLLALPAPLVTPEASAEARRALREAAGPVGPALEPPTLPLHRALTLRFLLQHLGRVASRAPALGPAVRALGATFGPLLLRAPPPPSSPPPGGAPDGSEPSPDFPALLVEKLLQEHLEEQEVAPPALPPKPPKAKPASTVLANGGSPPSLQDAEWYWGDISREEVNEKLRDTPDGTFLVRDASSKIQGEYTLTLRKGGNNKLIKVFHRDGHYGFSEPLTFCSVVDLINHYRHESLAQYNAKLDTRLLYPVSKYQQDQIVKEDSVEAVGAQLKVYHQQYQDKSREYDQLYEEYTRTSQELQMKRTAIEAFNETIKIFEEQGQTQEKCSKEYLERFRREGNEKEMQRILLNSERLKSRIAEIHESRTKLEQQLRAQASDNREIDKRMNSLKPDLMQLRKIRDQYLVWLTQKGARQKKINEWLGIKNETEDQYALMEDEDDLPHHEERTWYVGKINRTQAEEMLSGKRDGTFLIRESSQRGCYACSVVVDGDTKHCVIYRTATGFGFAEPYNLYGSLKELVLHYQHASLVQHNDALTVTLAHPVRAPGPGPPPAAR
Sequence of Phosphatidylinositol 4,5-bisphosphate 3-kinase catalytic subunit gamma isoform (Q9JHG7 whole entry, canonical isoform): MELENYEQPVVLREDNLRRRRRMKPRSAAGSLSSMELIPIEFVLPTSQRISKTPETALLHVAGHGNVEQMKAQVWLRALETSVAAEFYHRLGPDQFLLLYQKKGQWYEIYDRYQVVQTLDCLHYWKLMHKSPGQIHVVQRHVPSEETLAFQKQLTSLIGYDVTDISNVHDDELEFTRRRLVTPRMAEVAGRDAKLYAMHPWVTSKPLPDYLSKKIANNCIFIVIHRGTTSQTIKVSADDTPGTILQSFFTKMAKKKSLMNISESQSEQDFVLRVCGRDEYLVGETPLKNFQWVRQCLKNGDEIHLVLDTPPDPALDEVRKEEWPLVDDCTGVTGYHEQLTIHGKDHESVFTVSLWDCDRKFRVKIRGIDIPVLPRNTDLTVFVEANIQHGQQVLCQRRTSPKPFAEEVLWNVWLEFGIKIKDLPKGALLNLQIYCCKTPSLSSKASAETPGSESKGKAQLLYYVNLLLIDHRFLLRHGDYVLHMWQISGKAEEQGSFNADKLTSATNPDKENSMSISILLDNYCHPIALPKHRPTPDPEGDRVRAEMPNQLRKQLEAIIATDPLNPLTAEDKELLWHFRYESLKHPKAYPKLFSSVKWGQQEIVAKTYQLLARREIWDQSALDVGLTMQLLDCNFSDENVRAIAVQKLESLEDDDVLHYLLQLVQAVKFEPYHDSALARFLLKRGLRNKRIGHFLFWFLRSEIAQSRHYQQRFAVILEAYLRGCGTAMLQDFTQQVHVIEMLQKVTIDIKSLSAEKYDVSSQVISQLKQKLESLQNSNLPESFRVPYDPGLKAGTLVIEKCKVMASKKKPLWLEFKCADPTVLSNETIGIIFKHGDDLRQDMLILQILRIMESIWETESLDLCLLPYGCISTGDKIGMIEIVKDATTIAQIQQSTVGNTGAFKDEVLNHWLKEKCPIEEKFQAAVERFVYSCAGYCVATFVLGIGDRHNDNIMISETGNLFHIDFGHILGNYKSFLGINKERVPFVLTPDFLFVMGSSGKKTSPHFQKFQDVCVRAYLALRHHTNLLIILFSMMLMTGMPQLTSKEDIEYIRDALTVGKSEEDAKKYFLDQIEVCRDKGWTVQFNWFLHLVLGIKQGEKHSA
Sequence of Diacylglycerol kinase zeta (Q13574 whole entry, the tested form may be a part): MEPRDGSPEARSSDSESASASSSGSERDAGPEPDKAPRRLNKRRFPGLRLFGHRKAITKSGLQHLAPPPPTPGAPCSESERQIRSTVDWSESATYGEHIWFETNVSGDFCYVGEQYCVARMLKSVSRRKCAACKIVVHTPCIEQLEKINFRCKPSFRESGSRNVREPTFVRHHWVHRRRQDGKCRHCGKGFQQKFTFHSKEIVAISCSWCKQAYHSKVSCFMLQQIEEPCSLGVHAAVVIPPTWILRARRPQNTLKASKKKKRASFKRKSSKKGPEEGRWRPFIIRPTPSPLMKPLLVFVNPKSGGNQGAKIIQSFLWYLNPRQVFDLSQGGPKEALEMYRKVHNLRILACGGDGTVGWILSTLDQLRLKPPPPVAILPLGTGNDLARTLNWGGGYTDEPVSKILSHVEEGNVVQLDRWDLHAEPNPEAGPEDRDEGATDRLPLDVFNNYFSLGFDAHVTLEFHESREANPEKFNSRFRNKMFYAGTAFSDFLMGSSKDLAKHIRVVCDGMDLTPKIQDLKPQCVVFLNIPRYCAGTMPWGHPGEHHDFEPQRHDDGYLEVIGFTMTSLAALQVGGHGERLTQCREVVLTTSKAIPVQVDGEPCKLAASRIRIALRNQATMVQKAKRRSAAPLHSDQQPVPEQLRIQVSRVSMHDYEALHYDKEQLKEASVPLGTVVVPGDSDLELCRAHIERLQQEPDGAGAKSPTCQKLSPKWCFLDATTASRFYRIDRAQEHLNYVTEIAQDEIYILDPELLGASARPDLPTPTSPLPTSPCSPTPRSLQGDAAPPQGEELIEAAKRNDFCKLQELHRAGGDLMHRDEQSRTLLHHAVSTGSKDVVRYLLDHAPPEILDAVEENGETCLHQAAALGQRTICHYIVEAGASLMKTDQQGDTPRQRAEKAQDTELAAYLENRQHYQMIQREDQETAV
Sequence of Choline/ethanolamine kinase (Q9Y259 whole entry, the tested form may be a part, canonical isoform): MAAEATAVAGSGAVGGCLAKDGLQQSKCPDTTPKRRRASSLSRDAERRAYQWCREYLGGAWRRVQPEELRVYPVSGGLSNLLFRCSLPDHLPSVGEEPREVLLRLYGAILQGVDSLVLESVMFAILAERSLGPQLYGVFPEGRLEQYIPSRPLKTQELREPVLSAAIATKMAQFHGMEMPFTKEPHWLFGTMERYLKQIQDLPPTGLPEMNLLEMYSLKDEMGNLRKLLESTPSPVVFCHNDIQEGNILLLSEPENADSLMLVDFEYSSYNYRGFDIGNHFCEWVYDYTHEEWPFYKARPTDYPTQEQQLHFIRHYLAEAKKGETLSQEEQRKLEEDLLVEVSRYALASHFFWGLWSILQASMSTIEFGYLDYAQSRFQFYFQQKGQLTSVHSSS

O=C(c1cc([C@H]2CCCN2c2cc(F)cc(F)c2)c2oc(N3CCOCC3)cc(=O)c2c1)N1CCOCC1
IC50 [1]: > 50 µM | fraction unbound [2]: 0.17 | IC50 [3]: 0.013 µM | IC50 [4]: 45 µM | solubility [5]: 230 µg/mL (≈ 438 µM) | IC50 [6]: > 50 µM | IC50 [7]: > 50 µM | IC50 [8]: 0.014 µM | IC50 (Cytochrome P450 2C9): > 30 µM | clearance [9]: 23 mL/min/kg | inhibition (Mus musculus): Active | clearance [10]: 60 mL/min/kg | IC50 [11]: > 50 µM | IC50 [12]: 1.5 µM | IC50 [13]: 0.0071 µM | IC50 [14]: > 50 µM | IC50 (Cytochrome P450 1A2): > 30 µM | bioavailability [15]: 29% | IC50 (Cytochrome P450 2C19): > 30 µM | solubility [16]: 430 µg/mL (≈ 818 µM) | IC50 [17]: > 50 µM | IC50 [18]: > 50 µM | IC50 [19]: 42 µM | IC50 [20]: 0.0086 µM
